Reference: ChEMBL document CHEMBL1150822, “Additional bioactive Lyso-PAF congeners from the sponge Spirastrella abata” (J Nat Prod, 2001)
Values after ≈ are worked out from the molar mass of the structure shown. Active and inactive are the calls of the source. The rule behind the calls is not given here.

Legend:
A549 = experiment: Cytotoxicity against human A549 cells after 48 hrs by SRB assay; type: functional; conditions: A549, 48 h, read-out: ED50 (the source's name)
Procedure, shortened: (§1)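 Rapidly growing cells were harvested and seeded at (1-2) × 10^4 cells/well, then preincubated for 24 h. Compounds dissolved in culture medium were added in triplicate, and cells were incubated for 48 h at 37 °C under 5% CO2. Cells were fixed with cold TCA and stained with 0.4% SRB in 1% acetic acid. Bound dye was solubilized in 10 mM unbuffered Tris base and absorbance read at 520 nm.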

SK-MEL-2 (Homo sapiens) = experiment: Cytotoxicity against human SK-MEL-2 cells after 48 hrs by SRB assay; conditions: SK-MEL-2, 48 h, read-out: ED50 (the source's name)
XF498 = experiment: Cytotoxicity against human XF498 cells after 48 hrs by SRB assay; type: functional; conditions: XF498, 48 h, read-out: ED50 (the source's name); procedure, shortened: as §1
SK-OV-3 = experiment: Cytotoxicity against human SKOV3 cells after 48 hrs by SRB assay; type: functional; conditions: SK-OV-3, 48 h, read-out: ED50 (the source's name); procedure, shortened: as §1
HCT-15 = experiment: Cytotoxicity against human HCT15 cells after 48 hrs by SRB assay; type: functional; conditions: HCT-15, 48 h, read-out: ED50 (the source's name); procedure, shortened: as §1
[1] = (§2) Inhibition of cholesterol biosynthesis in human Chang cells; type: functional, cell-based
Chang = experiment: as §2; type: functional, cell-based

Row | IC50 [1] | Compound | EC50 (A549) | EC50 (SK-MEL-2 (Homo sapiens)) | EC50 (XF498) | EC50 (SK-OV-3) | EC50 (HCT-15) | Activity (Chang)
1 | 118 µg/mL (≈ 246 µM) | CCCCCCCCCCC/C=C\CCCOC[C@H](O)COP(=O)([O-])OCC[N+](C)(C)C | > 30 µg/mL | > 30 µg/mL | > 30 µg/mL | > 30 µg/mL | > 30 µg/mL | –
2 | – | COc1cccc2c1C(=O)c1c(O)c3c(c(O)c1C2=O)C[C@@](O)(C(=O)CO)C[C@@H]3O[C@H]1C[C@H](N)[C@H](O)[C@H](C)O1 [DOXORUBICIN] | 0.02 µg/mL (≈ 0.0368 µM) | 0.02 µg/mL (≈ 0.0368 µM) | 0.08 µg/mL (≈ 0.147 µM) | 0.11 µg/mL (≈ 0.202 µM) | 0.04 µg/mL (≈ 0.0736 µM) | –
3 | – | CCCCCCCCCCCCCCC(COC[C@H](O)COP(=O)([O-])OCC[N+](C)(C)C)OC (some centres undefined) | 5.8 µg/mL (≈ 11.3 µM) | 5.2 µg/mL (≈ 10.2 µM) | 4.5 µg/mL (≈ 8.79 µM) | 5.7 µg/mL (≈ 11.1 µM) | 5 µg/mL (≈ 9.77 µM) | inactive
4 | 102 µg/mL (≈ 213 µM) | CCCCCCCCCCCC/C=C\CCOC[C@H](O)COP(=O)([O-])OCC[N+](C)(C)C | > 30 µg/mL | > 30 µg/mL | > 30 µg/mL | > 30 µg/mL | > 30 µg/mL | –
5 | – | CCCCCCCCCCCCCCCCOC[C@@H](O)COP(=O)([O-])OCC[N+](C)(C)C | 5.5 µg/mL (≈ 11.4 µM) | 5.4 µg/mL (≈ 11.2 µM) | 4.9 µg/mL (≈ 10.2 µM) | 4.9 µg/mL (≈ 10.2 µM) | 5.4 µg/mL (≈ 11.2 µM) | inactive
6 | – | CCCCCCCCCCC/C=C\CC(COC[C@H](O)COP(=O)([O-])OCC[N+](C)(C)C)OC (some centres undefined) | 6.3 µg/mL (≈ 12.4 µM) | 3.8 µg/mL (≈ 7.46 µM) | 4 µg/mL (≈ 7.85 µM) | 5.9 µg/mL (≈ 11.6 µM) | 3.7 µg/mL (≈ 7.26 µM) | –
